Reference: ChEMBL document CHEMBL3593206, “SAR Studies of Exosite-Binding Substrate-Selective Inhibitors of A Disintegrin And Metalloprotease 17 (ADAM17) and Application as Selective in Vitro Probes” (J Med Chem, 2015)
The source made the active and inactive calls. No cut-off for these calls is given here.

Columns and labels:
[1] = system: ADAM17 (Homo sapiens); assay: Inhibition of ADAM17 in HCC1806 cells assessed as inhibition of DDR1 shedding by immunoblot analysis
[2] = biological target: Matrix metalloproteinase-14 (Homo sapiens, UniProt P50281); assay: Inhibition of MMP14 (unknown origin) using Mca-KLPGL-Dnp-AR as substrate preincubated for 30 mins followed by substrate addition measured after 1 hr by fluorescence assay
Summary of the method: (§1)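 Inhibitor as 10-point 1:3 dilutions from 300 μM, 30 min at RT. Substrate added from a 30 μM 3× solution. Single fluorescence read (ex 324/em 393 nm) after 1 h at RT.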

[3] = system: MDA-MB-231; assay: Cytotoxicity against human MDA-MB-231 cells assessed as inhibition of cell viability up to 33 uM after 72 hrs by CellTiter-Glo assay; format: cell-based; conditions: mda-mb-231, 72 h
[4] = system: A549; assay: Potentiation of doxorubicin-mediated inhibition of human A549 cell viability at 40 uM incubated for 1 hr followed by doxorubicin addition measured after 72 hrs by CellTiter-Glo assay; format: functional, cell-based
Summary of the method: (§2)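 A549 cells (1250 per well) in serum-free F12 were pretreated 1 h at 37 °C with 40 μM final test compound. Gefitinib, etoposide or doxorubicin was then added as 10-point 1:3 dilutions from 300 μM. After 72 h, viability was read by CellTiter-Glo luminescence and scaled between 100 μM gefitinib (0%) and 1% DMSO (100%).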

[5] = biological target: T1, Disintegrin and metalloproteinase domain-containing protein 17 (Homo sapiens, UniProt P78536); assay: Inhibition of ADAM17 in human SK-MEL-28 cells assessed as inhibition of notch shedding at 25 uM relative to control; format: cell-based
[6] = biological target: T1, Disintegrin and metalloproteinase domain-containing protein 17; assay: Inhibition of ADAM17 in human HT1080 cells assessed as inhibition of cell invasion after 5 to 24 hrs by Transwell assay; format: cell-based; conditions: HT-1080
[7] = biological target: T1, Disintegrin and metalloproteinase domain-containing protein 17; assay: Inhibition of ADAM17 (unknown origin) preincubated for 30 mins followed by substrate addition measured every 30 mins for 2 hrs by fluorescence assay
Summary of the method: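 Enzyme at 30 nM (3× solution) in 10 mM Hepes, 0.001% Brij-35, pH 7.5. Inhibitor series of 10 points, 1:3, from 300 μM, preincubated 30 min at RT. Glycosylated substrate added from a 30 μM 3× solution. Fluorescence (ex 360/em 460 nm) read every 30 min for 2 h. Inhibition taken from hydrolysis rates against substrate-only and substrate-plus-enzyme wells.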

[8] = system: ADAM17 (Homo sapiens); assay: Inhibition of ADAM17 in HCC1806 cells assessed as inhibition of DDR1 shedding at 10 to 40 uM by immunoblot analysis relative to control
[9] = biological target: T1, Disintegrin and metalloproteinase domain-containing protein 17; assay: Inhibition of ADAM17 in human THP1 cells assessed as inhibition of LPS-stimulated TNFalpha cleavage after 1 hr by AlphaScreen assay; format: cell-based, THP-1
Summary of the method: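 THP-1 cells grown in RPMI 1640 with 10% FBS and 0.05 mM 2-mercaptoethanol; 3000 cells per well. Compound given in 3% DMSO for 1 h, then LPS added (1 μg/mL final) and cells incubated overnight at 37 °C. TNFα detected by AlphaScreen using anti-TNFα acceptor beads and streptavidin donor beads, each step 1 h in the dark at RT.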

[10] = system: HepG2; assay: Cytotoxicity against human HepG2 cells assessed as inhibition of cell viability up to 33 uM after 72 hrs by CellTiter-Glo assay; format: cell-based; conditions: hepg2, 72 h
[11] = biological target: T2, Neutrophil collagenase (Homo sapiens, UniProt P22894); assay: Inhibition of MMP8 (unknown origin) using Mca-KLPGL-Dnp-AR as substrate preincubated for 30 mins followed by substrate addition measured after 1 hr by fluorescence assay
Summary of the method: as §1
Target sequence in this assay (P22894 whole entry): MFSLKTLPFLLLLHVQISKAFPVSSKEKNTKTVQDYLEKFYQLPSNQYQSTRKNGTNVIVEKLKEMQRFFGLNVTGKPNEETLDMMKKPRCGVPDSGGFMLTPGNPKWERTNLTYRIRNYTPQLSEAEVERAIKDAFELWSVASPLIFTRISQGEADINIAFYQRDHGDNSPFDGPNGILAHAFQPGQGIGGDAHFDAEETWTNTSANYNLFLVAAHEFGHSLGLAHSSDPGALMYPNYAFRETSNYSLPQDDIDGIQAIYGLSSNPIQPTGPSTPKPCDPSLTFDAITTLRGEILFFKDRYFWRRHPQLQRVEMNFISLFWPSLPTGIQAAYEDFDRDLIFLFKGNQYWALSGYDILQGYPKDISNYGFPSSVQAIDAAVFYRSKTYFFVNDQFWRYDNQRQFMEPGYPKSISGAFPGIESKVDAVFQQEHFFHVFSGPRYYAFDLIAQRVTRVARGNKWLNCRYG

[12] = system: A549; assay: Potentiation of etoposide-mediated inhibition of human A549 cell viability at 40 uM incubated for 1 hr followed by etoposide addition measured after 72 hrs by CellTiter-Glo assay; format: functional, cell-based
Summary of the method: as §2

[13] = biological target: T1, Disintegrin and metalloproteinase domain-containing protein 17; assay: Inhibition of ADAM17 in HTSMC assessed as inhibition of DDR1 shedding at 10 to 40 uM by immunoblot analysis relative to control
[14] = biological target: T1, Disintegrin and metalloproteinase domain-containing protein 17; assay: Inhibition of ADAM17 in HTSMC assessed as inhibition of DDR1 shedding by immunoblot analysis
[15] = biological target: T1, Disintegrin and metalloproteinase domain-containing protein 17; assay: Inhibition of ADAM17 in human SW480 cells assessed as inhibition of PMA-stimulated wild type PTK7 shedding at 25 to 100 uM after 16 hrs by Western blot analysis; format: cell-based
Summary of the method: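 PTK7 shedding tested at 25, 50 and 100 μM in PMA-stimulated cells. HT1080 fibrosarcoma cells carried the L622D PTK7 mutant uncleavable by MT1-MMP; SW480 colorectal cells expressed wild-type PTK7 endogenously. Soluble PTK7 was detected.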

[16] = biological target: T2, Neutrophil collagenase; assay: Inhibition of MMP8 (unknown origin) using Mca-KLPGL-Dnp-AR as substrate at 100 uM preincubated for 30 mins followed by substrate addition measured after 1 hr by fluorescence assay relative to control
Summary of the method: as §1
Target sequence in this assay (P22894 101-467 limits assumed): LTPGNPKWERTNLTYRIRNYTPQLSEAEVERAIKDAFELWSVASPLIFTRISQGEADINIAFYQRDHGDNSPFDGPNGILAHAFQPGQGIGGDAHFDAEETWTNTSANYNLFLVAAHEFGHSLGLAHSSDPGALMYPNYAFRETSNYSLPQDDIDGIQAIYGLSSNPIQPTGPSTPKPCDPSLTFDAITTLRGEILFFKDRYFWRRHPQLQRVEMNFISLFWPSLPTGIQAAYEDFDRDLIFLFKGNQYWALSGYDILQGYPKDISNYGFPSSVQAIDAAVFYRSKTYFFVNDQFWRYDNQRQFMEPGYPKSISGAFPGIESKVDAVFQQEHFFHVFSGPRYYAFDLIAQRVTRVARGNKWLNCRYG

[17] = biological target: T3, 72 kDa type IV collagenase (Homo sapiens, UniProt P08253); assay: Inhibition of MMP2 (unknown origin) using Mca-KLPGL-Dnp-AR as substrate at 100 uM preincubated for 30 mins followed by substrate addition measured after 1 hr by fluorescence assay relative to control
Summary of the method: as §1
Target sequence in this assay (P08253 110-660 limits assumed): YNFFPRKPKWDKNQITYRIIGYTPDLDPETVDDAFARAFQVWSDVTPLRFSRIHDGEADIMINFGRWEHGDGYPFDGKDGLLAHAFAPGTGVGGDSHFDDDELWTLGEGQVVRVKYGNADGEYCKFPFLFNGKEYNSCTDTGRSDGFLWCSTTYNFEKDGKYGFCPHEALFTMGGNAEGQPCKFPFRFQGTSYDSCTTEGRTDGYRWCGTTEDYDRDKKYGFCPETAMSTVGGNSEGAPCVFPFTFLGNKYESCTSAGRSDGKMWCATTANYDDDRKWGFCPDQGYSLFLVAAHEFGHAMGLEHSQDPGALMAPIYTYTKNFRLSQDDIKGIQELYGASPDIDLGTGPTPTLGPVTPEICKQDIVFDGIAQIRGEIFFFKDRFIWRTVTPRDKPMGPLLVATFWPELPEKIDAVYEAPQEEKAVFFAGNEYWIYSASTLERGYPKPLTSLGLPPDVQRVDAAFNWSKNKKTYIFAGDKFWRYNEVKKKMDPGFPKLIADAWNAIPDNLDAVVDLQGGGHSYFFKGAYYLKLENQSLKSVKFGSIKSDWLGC

[18] = biological target: T3, 72 kDa type IV collagenase; assay: Inhibition of MMP2 (unknown origin) using Mca-KLPGL-Dnp-AR as substrate preincubated for 30 mins followed by substrate addition measured after 1 hr by fluorescence assay
Summary of the method: as §1
Target sequence in this assay (P08253 whole entry): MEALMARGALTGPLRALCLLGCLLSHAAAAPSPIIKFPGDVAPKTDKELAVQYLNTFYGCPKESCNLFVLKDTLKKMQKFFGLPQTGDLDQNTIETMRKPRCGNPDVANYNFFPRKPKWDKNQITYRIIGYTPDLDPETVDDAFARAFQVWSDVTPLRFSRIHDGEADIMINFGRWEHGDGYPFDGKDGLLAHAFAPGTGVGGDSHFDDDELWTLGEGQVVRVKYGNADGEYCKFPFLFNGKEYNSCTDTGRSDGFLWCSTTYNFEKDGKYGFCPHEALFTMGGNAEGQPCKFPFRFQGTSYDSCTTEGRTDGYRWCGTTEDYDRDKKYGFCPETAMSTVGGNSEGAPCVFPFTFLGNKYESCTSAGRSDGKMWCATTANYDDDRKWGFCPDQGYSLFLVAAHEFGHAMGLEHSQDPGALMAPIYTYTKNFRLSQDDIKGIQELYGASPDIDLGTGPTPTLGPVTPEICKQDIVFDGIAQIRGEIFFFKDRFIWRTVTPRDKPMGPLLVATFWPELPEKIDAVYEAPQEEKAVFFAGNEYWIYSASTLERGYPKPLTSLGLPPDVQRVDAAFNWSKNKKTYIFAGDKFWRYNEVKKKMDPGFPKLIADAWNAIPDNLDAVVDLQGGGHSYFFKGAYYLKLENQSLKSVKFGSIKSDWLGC

[19] = biological target: T4, Matrix metalloproteinase-9 (Homo sapiens, UniProt P14780); assay: Inhibition of MMP9 (unknown origin) using Mca-KLPGL-Dnp-AR as substrate at 100 uM preincubated for 30 mins followed by substrate addition measured after 1 hr by fluorescence assay relative to control
Summary of the method: as §1

[20] = biological target: T4, Matrix metalloproteinase-9; assay: Inhibition of MMP9 (unknown origin) using Mca-KLPGL-Dnp-AR as substrate preincubated for 30 mins followed by substrate addition measured after 1 hr by fluorescence assay
Summary of the method: as §1

[21] = biological target: T1, Disintegrin and metalloproteinase domain-containing protein 17; assay: Inhibition of ADAM17 in human EAhy926 cells assessed as inhibition of neprilysin shedding at 15 uM relative to control; format: cell-based

T1 sequence (P78536 whole entry, the tested form may be a part): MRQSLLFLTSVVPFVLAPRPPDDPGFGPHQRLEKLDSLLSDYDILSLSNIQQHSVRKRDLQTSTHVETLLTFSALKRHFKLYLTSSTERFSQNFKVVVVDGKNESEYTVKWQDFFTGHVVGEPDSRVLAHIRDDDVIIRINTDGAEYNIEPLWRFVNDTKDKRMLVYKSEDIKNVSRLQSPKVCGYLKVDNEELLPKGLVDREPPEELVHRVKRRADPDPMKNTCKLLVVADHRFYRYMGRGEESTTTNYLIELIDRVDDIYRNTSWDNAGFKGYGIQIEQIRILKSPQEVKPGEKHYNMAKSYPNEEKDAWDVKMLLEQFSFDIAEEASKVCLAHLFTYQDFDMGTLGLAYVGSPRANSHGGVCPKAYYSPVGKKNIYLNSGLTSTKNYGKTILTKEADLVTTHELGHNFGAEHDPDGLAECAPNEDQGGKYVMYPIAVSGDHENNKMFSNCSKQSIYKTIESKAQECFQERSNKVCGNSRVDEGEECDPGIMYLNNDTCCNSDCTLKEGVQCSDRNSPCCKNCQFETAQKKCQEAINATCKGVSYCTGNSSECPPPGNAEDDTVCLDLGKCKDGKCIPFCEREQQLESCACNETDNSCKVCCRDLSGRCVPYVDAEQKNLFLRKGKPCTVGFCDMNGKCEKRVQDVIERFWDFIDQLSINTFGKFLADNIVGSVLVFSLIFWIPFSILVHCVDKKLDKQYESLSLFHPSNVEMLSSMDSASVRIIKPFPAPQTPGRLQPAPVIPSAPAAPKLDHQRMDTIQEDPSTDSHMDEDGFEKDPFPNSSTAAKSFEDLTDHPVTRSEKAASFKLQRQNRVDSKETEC
T4 sequence (P14780 whole entry): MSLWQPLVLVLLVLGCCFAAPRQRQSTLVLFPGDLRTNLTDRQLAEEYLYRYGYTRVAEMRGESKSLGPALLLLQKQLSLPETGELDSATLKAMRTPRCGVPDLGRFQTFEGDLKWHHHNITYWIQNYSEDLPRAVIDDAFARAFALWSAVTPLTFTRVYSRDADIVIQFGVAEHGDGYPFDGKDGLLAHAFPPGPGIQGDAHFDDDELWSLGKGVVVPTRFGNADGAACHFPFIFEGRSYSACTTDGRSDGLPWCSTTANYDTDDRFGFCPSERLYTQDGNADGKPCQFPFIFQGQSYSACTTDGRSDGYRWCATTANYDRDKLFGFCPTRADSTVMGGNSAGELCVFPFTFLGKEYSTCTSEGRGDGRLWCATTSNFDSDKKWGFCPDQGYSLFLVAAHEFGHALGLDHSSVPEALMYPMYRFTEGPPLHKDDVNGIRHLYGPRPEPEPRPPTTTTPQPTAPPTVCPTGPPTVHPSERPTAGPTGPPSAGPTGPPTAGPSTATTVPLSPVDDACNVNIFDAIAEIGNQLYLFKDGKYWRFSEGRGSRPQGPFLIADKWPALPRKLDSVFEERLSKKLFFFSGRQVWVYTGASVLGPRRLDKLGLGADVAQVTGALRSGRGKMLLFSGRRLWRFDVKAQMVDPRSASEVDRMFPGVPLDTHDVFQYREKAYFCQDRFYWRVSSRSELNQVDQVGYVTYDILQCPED

| Structure (SMILES) | IC50 [2] [µM] | Activity [3] | IC50 [7] [µM] | Activity [10] | IC50 [11] [µM] | inhibition [15] [%] | inhibition [16] [%] | inhibition [17] [%] | IC50 [18] [µM] | inhibition [19] [%] | IC50 [20] [µM] | further results |
| --- | --- | --- | --- | --- | --- | --- | --- | --- | --- | --- | --- | --- |
| O=C1NC[C@@H](Cc2ccc(O)cc2)N(C[C@@H]2CCCN2C[C@@H](Cc2ccc3ccccc3c2)N2CC(Cc3ccc(O)cc3)N(CCC34CC5CC(CC(C5)C3)C4)C(=O)C2=O)C1=O (single isomer, unassigned) | > 100 | Non-toxic | 4.2 | Non-toxic | > 100 | 0 | 13 |  |  |  |  | inhibition [1]: Dose-dependent effect; Activity [4]: inactive; inhibition [5]: 0%; inhibition [6]: Dose-dependent effect; inhibition [8]: 59%; IC50 [9]: 100 µM; Activity [12]: inactive; inhibition [13]: 59%; inhibition [14]: Dose-dependent effect |
| CCCC[C@H]1CN([C@@H](Cc2ccc(O)cc2)CN2CCC[C@H]2CN2C(=O)C(=O)NC[C@H]2Cc2ccc3ccccc3c2)C(=O)C(=O)N1CCC12CC3CC(CC(C3)C1)C2 | > 100 |  | 5.7 |  | > 100 | 0 | 0 | 0 | > 100 | 0 | > 100 |  |
| O=C1NC[C@H](Cc2ccccc2)N(C[C@@H]2CCCN2C[C@@H](CC2CCCCC2)N2C[C@H](Cc3ccc(O)cc3)N(CCc3ccccc3)C(=O)C2=O)C1=O | > 100 | Non-toxic | 5.4 | Non-toxic | > 100 | 0 | 28 | 0 | > 100 | 13 | > 100 | inhibition [21]: 62% |
